Measurements taken from ChEMBL document CHEMBL2331231, “Arylsulfonamide inhibitors of aggrecanases as potential therapeutic agents for osteoarthritis: synthesis and biological evaluation” (Eur J Med Chem, 2013).

Assay: Cytotoxicity against pig primary chondrocytes at 1 to 10 uM after 24 hrs by MTT assay
Set-up: species or system Sus scrofa
Summary of the method: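 Primary porcine chondrocytes were isolated from diced cartilage with 1.5 mg/mL collagenase 2 in DMEM/10% FCS at 37 °C for 24 h. Cells were seeded at 2.5×10^4 per well and exposed to 1 or 10 μM inhibitor for 24 h. MTT (0.5 mg/mL final) was added for 1 h at 37 °C. Formazan was solubilized in 5% SDS/5 mM HCl overnight and read at 590 nm; n = 3.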

Question: For `O=C(CNS(=O)(=O)c1ccc(OCc2ccc(F)cc2Cl)cc1)NO`, which Activity is on record?
Answer: Non-toxic
